Published values from different studies.
Mode: inhibitor
CYP1A2: Cytochrome P450 1A2 (CYP1A2, Homo sapiens, UniProt P05177)
SLCO1B1: Solute carrier organic anion transporter family member 1B1 (SLCO1B1, Homo sapiens, UniProt Q9Y6L6)

SMILES	target	assay	system	conditions	quantity	result
CSc1ccccc1C(=O)NCCn1cc(C(=O)NCc2cccc(C)n2)c(=O)c2cc3c(cc21)OC(F)(F)O3	CYP1A2	enzyme activity	human, liver microsomes	20 min, without NADPH, with preincubation	IC50	> 100 µM
NC/C(=C\F)COc1cccc(Cn2c(=S)[nH]c(=O)c3[nH]cnc32)c1	SLCO1B1	transporter uptake	–	30 µM	inhibition	< 50%
O=C(CCCCCCC(=O)Nc1ccccc1)NO	CYP1A2	enzyme activity, fluorescence	–	–	IC50	7.28 µM
CC(C)(O)[C@@H]1CC[C@](C)([C@H]2[C@@H](O)C[C@@]3(C)[C@@H]4C[C@H](O[C@@H]5O[C@H](CO)[C@@H](O)[C@H](O)[C@H]5O)[C@H]5C(C)(C)[C@@H](O[C@@H]6OC[C@@H](O)[C@H](O)[C@H]6O)CC[C@@]56C[C@@]46CC[C@]23C)O1	CYP1A2	enzyme activity	human, liver microsomes	–	IC50	> 200 µM
CSc1ccccc1C(=O)NCCn1cc(C(=O)NCc2cccc(C)n2)c(=O)c2cc3c(cc21)OCO3	CYP1A2	enzyme activity	human, liver microsomes	20 min, without NADPH, with preincubation	IC50	> 100 µM
CC(=O)O[C@H]1[C@H](O[C@H]2CC[C@]34C[C@]35CC[C@]3(C)[C@@H]([C@@]6(C)CC[C@@H](C(C)(C)O)O6)[C@@H](O)C[C@@]3(C)[C@@H]5C[C@H](O[C@@H]3O[C@H](CO)[C@@H](O)[C@H](O)[C@H]3O)[C@H]4C2(C)C)OC[C@@H](OC(C)=O)[C@@H]1O	CYP1A2	enzyme activity	human, liver microsomes	–	IC50	> 200 µM
CC[C@H](C)[C@@H]([C@@H](CC(=O)N1CCC[C@H]1[C@H](OC)[C@@H](C)C(=O)N[C@@H](Cc1ccccc1)C(=O)NCCCO)OC)N(C)C(=O)[C@@H](NC(=O)[C@H](C(C)C)N(C)C)C(C)C	Cytochrome P450 3A4 (CYP3A4, Homo sapiens, UniProt P08684)	enzyme activity	–	–	Ki	21.8 µM
O=C(O)COc1cccc(-c2nc(Nc3ccc4[nH]ncc4c3)c3ccccc3n2)c1	SLCO1B1	transporter uptake, radiometric	–	–	IC50	0.39 µM
